# In ChEMBL document CHEMBL1770136, “A class of novel N-isoquinoline-3-carbonyl-L-amino acid benzylesters: synthesis, anti-tumor evaluation and 3D QSAR analysis” (Eur J Med Chem, 2011):
# Key:
# CCRF S-180 [1] = test: Antitumor activity against mouse S180 cells xenografted in ICR mouse assessed as decrease of tumor weight at 1 umol/kg, po qd for 7 days measured 24 hrs after last dose; type: functional
# Procedure, shortened: (§1)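 S180 solid tumors started as 1×10^7 ascites-derived cells s.c. in male ICR mice, 10–12 weeks old. From 24 h, oral doses of 1, 10 or 100 µmol/kg/day in 0.2 ml saline for 7 days; oral saline negative control, i.p. cytarabine 100 µmol/kg positive control. Tumors weighed 24 h after last dose; n = 12 per table footnote.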
# [2] = Apparent permeability from basolateral to apical side of human Caco2 cells up to 120 mins by HPLC analysis; type: ADME, cell-based; conditions: Caco-2
# Procedure, shortened: (§2)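 Caco-2 monolayers on polycarbonate transwell filters, TEER about 700 Ω cm², rechecked after each test. Compounds in HBSS at final 4 mM on the donor side, 37 °C. Receiver side sampled at 30, 60, 90 and 120 min and measured by HPLC. Papp = dQ/dt·1/(A·C0), area 1 cm²; n = 4.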
# CCRF S-180 [3] = test: Antitumor activity against mouse S180 cells xenografted in ICR mouse assessed as tumor growth inhibition at 100 umol/kg/day, ip qd for 7 days measured 24 hrs after last dose relative to control; type: functional; conditions: CCRF S-180, ip
# Procedure, shortened: (§3)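 Male ICR mice, 10–12 weeks old. S180 cells from serially passaged ascites; 1×10^7 viable cells in 0.2 ml saline injected subcutaneously at right oxter. Dosing began 24 h later, 10 per group. Daily i.p. dose of 100 µmol/kg in 0.2 ml saline for 7 days; saline and i.p. cytarabine as controls. Tumors excised and weighed 24 h after last dose; inhibition calculated versus saline group.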
# CCRF S-180 [4] = test: Antitumor activity against mouse S180 cells xenografted in ICR mouse assessed as decrease of tumor weight at 100 umol/kg, po qd for 7 days measured 24 hrs after last dose; type: functional; procedure, shortened: as §1
# Mus musculus [5] = test: Acute toxicity in ICR mouse assessed as changes in organs at 15 to 540 mg/kg, po after 7 days by necropsy analysis; type: organism-based; parameters: dose 15-540 mg/kg, route oral; conditions: in vivo, 168 h
# Procedure, shortened: (§4)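 Healthy mice were given the compound orally at 15, 90 and 540 mg/kg and observed for 7 days for neurotoxic signs (tremor, twitch, jumping, tetanus, supination) and for deaths. Organs were examined by necropsy on day 7.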
# CCRF S-180 [6] = test: Antitumor activity against mouse S180 cells xenografted in ICR mouse assessed as decrease of tumor weight at 10 umol/kg, po qd for 7 days measured 24 hrs after last dose; type: functional; procedure, shortened: as §1
# [7] = Acute toxicity in po dosed ICR mouse assessed as changes in organs after 7 days by necropsy analysis; type: organism-based; conditions: in vivo; procedure, shortened: as §4
# [8] = Apparent permeability from apical to basolateral side of human Caco2 cells up to 120 mins by HPLC analysis; type: ADME, cell-based; conditions: Caco-2; procedure, shortened: as §2
# HeLa = test: Antiproliferative activity against human HeLa cells after 48 hrs by MTT assay; type: functional, cell-based
# Procedure, shortened: (§5)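 MTT assay in 96-well cultures; HL-60 or HeLa cells at 1×10^4/ml in RPMI-1640 with 10% FCS, penicillin and streptomycin, 37 °C, 5% CO2. After 24 h, medium renewed with compound (final 1 mM to 1 nM) for 48 h, then renewed again for 4 h. Residue dissolved in DMSO, absorbance read; inhibition = (C−T)/C, IC50 computed.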
# HL-60 = test: Antiproliferative activity against human HL60 cells after 48 hrs by MTT assay; type: functional, cell-based; conditions: HL-60, 48 h; procedure, shortened: as §5
# [9] = Acute toxicity in ICR mouse assessed as mouse survival at 540 mg/kg, po; type: organism-based; parameters: dose 540 mg/kg, route oral; conditions: in vivo, read-out: Activity; procedure, shortened: as §4
# Mus musculus [10] = test: Neurotoxicity in ICR mouse assessed as neurotoxic behavior at 15 to 540 mg/kg, po after 7 days; type: toxicity, organism-based; parameters: dose 15-540 mg/kg, route oral; conditions: in vivo, 168 h; procedure, shortened: as §4
# CCRF S-180 [11] = test: Antitumor activity against mouse S180 cells xenografted in ICR mouse assessed as decrease of tumor weight at 100 umol/kg, ip qd for 7 days measured 24 hrs after last dose; type: functional; procedure, shortened: as §3
SMILES,IC50 (HeLa) [nM],IC50 (HL-60) [nM],inhibition in vivo at 100 µmol/kg (CCRF S-180 [3]) [%],other results
CC(C)C[C@H](NC(=O)c1cc2ccccc2cn1)C(=O)OCc1ccccc1,111,72.8,47.1,Activity (CCRF S-180 [1]): 1.298 g; Papp B→A at 2 h [2]: 7.12 ×10⁻⁶ cm/s; Activity (CCRF S-180 [4]): 0.938 g; Activity (Mus musculus [5]): Non-toxic; Activity (CCRF S-180 [6]): 1.011 g; LD50 at 168 h [7]: > 540 mg/kg; Papp A→B at 2 h [8]: 17.2 ×10⁻⁶ cm/s; survival [9]: 100%; Activity (Mus musculus [10]): Non-toxic
CC(C)[C@H](NC(=O)c1cc2ccccc2cn1)C(=O)OCc1ccccc1,118,78.9,29.7,–
C[C@H](O)[C@H](NC(=O)c1cc2ccccc2cn1)C(=O)OCc1ccccc1,98.7,62.2,54.4,Activity (CCRF S-180 [1]): 1.315 g; Papp B→A at 2 h [2]: 7.05 ×10⁻⁶ cm/s; Activity (CCRF S-180 [4]): 0.802 g; Activity (Mus musculus [5]): Non-toxic; Activity (CCRF S-180 [6]): 1.184 g; LD50 at 168 h [7]: > 540 mg/kg; Papp A→B at 2 h [8]: 18.6 ×10⁻⁶ cm/s; survival [9]: 100%; Activity (Mus musculus [10]): Non-toxic
O=C(OCc1ccccc1)[C@@H]1CCCN1C(=O)c1cc2ccccc2cn1,87.7,53.4,44.5,Activity (CCRF S-180 [1]): 1.661 g; Activity (CCRF S-180 [4]): 1.021 g; Activity (CCRF S-180 [6]): 1.243 g
NCCCC[C@H](NC(=O)c1cc2ccccc2cn1)C(=O)OCc1ccccc1,196,68.2,17.1,–
Nc1ccn([C@@H]2O[C@H](CO)[C@@H](O)[C@@H]2O)c(=O)n1 [CYTARABINE],–,–,54.8,Activity (CCRF S-180 [11]): 0.814 g
C[C@H](NC(=O)c1cc2ccccc2cn1)C(=O)OCc1ccccc1,154,84.8,40.6,–
CC[C@@H](C)[C@H](NC(=O)c1cc2ccccc2cn1)C(=O)OCc1ccccc1,185,96.3,20.9,–
O=C(CNC(=O)c1cc2ccccc2cn1)OCc1ccccc1,195,57.4,16.1,–
O=C(O)c1cc2ccccc2cn1,1320,949,11.5,Papp B→A at 2 h [2]: 9.28 ×10⁻⁶ cm/s; Papp A→B at 2 h [8]: 9.47 ×10⁻⁶ cm/s

# Second part, led by results:
IC50 (HeLa) [nM],IC50 (HL-60) [nM],SMILES,inhibition in vivo at 100 µmol/kg (CCRF S-180 [3]) [%],other results
396,66.1,O=C(N[C@@H](Cc1c[nH]c2ccccc12)C(=O)OCc1ccccc1)c1cc2ccccc2cn1,36.9,–
135,70.4,O=C(N[C@@H](CO)C(=O)OCc1ccccc1)c1cc2ccccc2cn1,40.4,–
181,44.5,NC(=O)CC[C@H](NC(=O)c1cc2ccccc2cn1)C(=O)OCc1ccccc1,11.9,–
309,44.9,CSCC[C@H](NC(=O)c1cc2ccccc2cn1)C(=O)OCc1ccccc1,39.6,–
263,87.6,O=C(N[C@@H](Cc1c[nH]cn1)C(=O)OCc1ccccc1)c1cc2ccccc2cn1,24.3,–
411,74,O=C(C[C@H](NC(=O)c1cc2ccccc2cn1)C(=O)OCc1ccccc1)OCc1ccccc1,37.5,–
151,91.8,O=C(N[C@@H](Cc1ccccc1)C(=O)OCc1ccccc1)c1cc2ccccc2cn1,30.1,–
508,99.9,O=C(N[C@@H](Cc1ccc(O)cc1)C(=O)OCc1ccccc1)c1cc2ccccc2cn1,28,–
216,86.9,NC(=O)C[C@H](NC(=O)c1cc2ccccc2cn1)C(=O)OCc1ccccc1,36.7,–
214,83.6,O=C(CC[C@H](NC(=O)c1cc2ccccc2cn1)C(=O)OCc1ccccc1)OCc1ccccc1,25.2,–
